In ChEMBL document CHEMBL3576860 (ACS Med Chem Lett, 2015):
The source made the active and inactive calls. The calls are words filed in the database; no cut-off is given here.

Assays:
[1] = biological target: Neuronal acetylcholine receptor subunit alpha-7 (Rattus norvegicus, UniProt Q05941); assay: Displacement of [3H]MLA from rat alpha7 nAChR transfected in tsA201 cell membrane; type: cell membranes
[2] = biological target: T1, Neuronal acetylcholine receptor; alpha4/beta2 (Rattus norvegicus, UniProt P09483+P12390); assay: Displacement of [3H]epibatidine from rat alpha4beta2 nAChR transfected in HEK293 cell membrane; type: cell membranes
Procedure, shortened: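 Rat α4β2, α4β4 or α3β4 subtypes; competition binding against [3H]epibatidine; Ki values; means of 3–5 independent experiments, each run in duplicate.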

[3] = biological target: T1, Neuronal acetylcholine receptor; alpha4/beta2; assay: Antagonist activity at rat alpha4beta2 nAChR expressed in HEK293T cells by FLIPR assay; type: cell-based, HEK-293T
Procedure, shortened: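 Fluorescence-based FLIPR membrane potential read-out of receptor function; antagonist mode gives an IC50.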

[4] = biological target: Neuronal acetylcholine receptor; alpha3/beta4 (Rattus norvegicus, UniProt P04757+P12392); assay: Displacement of [3H]epibatidine from rat alpha3beta4 nAChR transfected in HEK293 cell membrane; type: cell membranes
[5] = biological target: Neuronal acetylcholine receptor; alpha3/beta4 (Rattus norvegicus) (UniProt P04757+P12392); assay: Agonist activity at rat alpha3beta4 nAChR expressed in HEK293T cells by FLIPR assay; type: cell-based; conditions: HEK-293T
[6] = biological target: Neuronal acetylcholine receptor; alpha4/beta4 (Rattus norvegicus, UniProt P09483+P12392); assay: Displacement of [3H]epibatidine from rat alpha4beta4 nAChR transfected in HEK293 cell membrane; type: cell membranes
[7] = biological target: T1, Neuronal acetylcholine receptor; alpha4/beta2; assay: Inhibition of rat (alpha4)2(beta2)3 nAChR expressed in Xenopus laevis oocytes assessed as inhibition of 100 uM ACh-induced current by two electrode-electrophysiology method; type: cell-based
Procedure, shortened: (§1)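 Xenopus oocytes injected with α4 and β2 mRNA at ratio 10:1 for (α4)3(β2)2 or 1:10 for (α4)2(β2)3. Peak currents evoked by fixed ACh (1 mM for 10:1, 100 μM for 1:10) are measured with increasing compound concentrations. Concentration–inhibition curves give IC50, with Ki also reported.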

[8] = biological target: T2, Neuronal acetylcholine receptor; alpha4/beta2 (Rattus norvegicus) (UniProt P09483+P12390); assay: Inhibition of rat alpha4beta2 nAChR expressed in Xenopus laevis oocytes assessed as baseline current at 100 uM by two electrode-electrophysiology method; type: cell-based
Procedure, shortened: (§2)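 α4β2-expressing oocytes: compound at 100 μM applied alone to monitor baseline current, then coapplied with 30 μM ACh to assess the ACh-evoked current.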

[9] = biological target: T2, Neuronal acetylcholine receptor; alpha4/beta2 (Rattus norvegicus); assay: Inhibition of rat alpha4beta2 nAChR expressed in Xenopus laevis oocytes assessed as inhibition of 30 uM ACh-induced current at 100 uM by two electrode-electrophysiology method; type: cell-based; procedure, shortened: as §2
[10] = biological target: T1, Neuronal acetylcholine receptor; alpha4/beta2; assay: Inhibition of rat (alpha4)3(beta2)2 nAChR expressed in Xenopus laevis oocytes assessed as inhibition of 1 mM ACh-induced current by two electrode-electrophysiology method; type: cell-based; procedure, shortened: as §1
Mus musculus = assay: Antidepressant activity in mouse assessed as total swim distance at 1 to 10 mg/kg, sc by forced swimming test; type: functional, organism-based
Procedure, shortened: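 Mouse forced swim test; subcutaneous doses of 1, 3 and 10 mg/kg; swimming scored.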

Sequence of Neuronal acetylcholine receptor subunit alpha-7 (Q05941 whole entry): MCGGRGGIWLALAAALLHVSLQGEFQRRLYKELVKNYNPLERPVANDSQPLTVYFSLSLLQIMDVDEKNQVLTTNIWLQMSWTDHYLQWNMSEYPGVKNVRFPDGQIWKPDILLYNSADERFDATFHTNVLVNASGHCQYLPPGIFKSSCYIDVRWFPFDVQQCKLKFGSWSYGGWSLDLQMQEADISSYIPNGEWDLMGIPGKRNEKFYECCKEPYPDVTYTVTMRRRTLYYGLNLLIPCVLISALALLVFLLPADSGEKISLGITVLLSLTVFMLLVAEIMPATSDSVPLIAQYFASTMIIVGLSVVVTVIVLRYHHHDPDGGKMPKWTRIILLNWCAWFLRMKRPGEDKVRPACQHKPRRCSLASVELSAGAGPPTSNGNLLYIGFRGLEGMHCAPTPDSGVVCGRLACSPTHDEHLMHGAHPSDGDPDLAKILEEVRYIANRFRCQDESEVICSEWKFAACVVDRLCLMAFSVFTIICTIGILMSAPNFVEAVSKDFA
Sequence of Neuronal acetylcholine receptor; alpha3/beta4 (P04757 whole entry): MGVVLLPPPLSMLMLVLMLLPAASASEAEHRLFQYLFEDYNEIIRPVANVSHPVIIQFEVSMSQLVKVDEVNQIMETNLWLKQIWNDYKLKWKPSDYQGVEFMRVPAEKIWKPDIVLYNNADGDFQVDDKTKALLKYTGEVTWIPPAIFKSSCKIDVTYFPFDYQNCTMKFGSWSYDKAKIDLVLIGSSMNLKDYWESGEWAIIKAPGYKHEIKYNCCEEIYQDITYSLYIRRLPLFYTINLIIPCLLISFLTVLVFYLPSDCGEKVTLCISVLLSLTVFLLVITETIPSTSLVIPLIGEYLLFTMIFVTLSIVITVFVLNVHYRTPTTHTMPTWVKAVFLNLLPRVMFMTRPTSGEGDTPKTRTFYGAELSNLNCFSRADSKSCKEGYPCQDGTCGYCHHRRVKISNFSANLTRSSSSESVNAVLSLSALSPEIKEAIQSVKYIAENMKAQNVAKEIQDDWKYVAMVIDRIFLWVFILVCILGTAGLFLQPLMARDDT
Sequence of Neuronal acetylcholine receptor; alpha3/beta4 (P12392 whole entry): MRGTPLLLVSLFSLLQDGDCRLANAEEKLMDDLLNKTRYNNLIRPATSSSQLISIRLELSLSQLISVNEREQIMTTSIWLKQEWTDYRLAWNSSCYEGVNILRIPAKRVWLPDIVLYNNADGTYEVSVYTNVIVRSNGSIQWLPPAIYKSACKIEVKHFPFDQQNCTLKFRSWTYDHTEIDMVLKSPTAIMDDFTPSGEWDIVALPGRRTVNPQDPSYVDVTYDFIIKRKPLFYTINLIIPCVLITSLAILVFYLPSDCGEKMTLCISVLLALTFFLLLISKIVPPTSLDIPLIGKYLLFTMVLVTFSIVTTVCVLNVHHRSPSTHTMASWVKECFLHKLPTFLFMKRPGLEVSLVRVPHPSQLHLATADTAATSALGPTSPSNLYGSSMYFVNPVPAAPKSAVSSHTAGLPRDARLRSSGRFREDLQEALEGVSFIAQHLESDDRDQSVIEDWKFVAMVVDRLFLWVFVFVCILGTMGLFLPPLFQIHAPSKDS
T1 sequence (P09483 whole entry): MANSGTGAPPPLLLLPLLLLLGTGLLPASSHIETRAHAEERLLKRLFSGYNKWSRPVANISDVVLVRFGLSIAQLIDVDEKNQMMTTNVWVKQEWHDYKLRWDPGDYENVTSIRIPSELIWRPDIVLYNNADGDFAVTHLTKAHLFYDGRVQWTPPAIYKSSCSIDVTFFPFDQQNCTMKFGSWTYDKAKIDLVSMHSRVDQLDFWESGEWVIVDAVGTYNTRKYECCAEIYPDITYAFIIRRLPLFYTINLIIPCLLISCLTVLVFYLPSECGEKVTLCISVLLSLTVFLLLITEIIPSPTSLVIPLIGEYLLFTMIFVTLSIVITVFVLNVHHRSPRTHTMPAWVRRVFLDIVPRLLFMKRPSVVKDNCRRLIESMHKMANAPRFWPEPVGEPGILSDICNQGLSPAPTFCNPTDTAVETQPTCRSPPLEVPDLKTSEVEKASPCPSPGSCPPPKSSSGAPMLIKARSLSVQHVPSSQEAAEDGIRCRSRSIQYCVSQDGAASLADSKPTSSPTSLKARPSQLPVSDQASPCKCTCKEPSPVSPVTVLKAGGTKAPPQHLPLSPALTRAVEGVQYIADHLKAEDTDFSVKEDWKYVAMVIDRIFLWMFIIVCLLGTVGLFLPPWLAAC
T1 sequence (P12390 whole entry): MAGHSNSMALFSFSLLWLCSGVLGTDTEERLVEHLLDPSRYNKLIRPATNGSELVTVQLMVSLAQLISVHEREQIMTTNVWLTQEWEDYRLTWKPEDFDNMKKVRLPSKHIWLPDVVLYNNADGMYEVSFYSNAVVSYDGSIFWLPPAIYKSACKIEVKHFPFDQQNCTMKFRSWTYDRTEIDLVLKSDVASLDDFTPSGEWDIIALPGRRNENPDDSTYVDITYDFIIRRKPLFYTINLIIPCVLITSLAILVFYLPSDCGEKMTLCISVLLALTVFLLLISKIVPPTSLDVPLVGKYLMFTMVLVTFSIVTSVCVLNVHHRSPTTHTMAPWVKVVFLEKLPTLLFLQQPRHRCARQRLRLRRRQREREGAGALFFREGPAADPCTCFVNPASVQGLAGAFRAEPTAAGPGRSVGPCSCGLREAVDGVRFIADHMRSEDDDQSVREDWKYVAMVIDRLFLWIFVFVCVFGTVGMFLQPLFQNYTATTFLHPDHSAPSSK
Sequence of Neuronal acetylcholine receptor; alpha4/beta4 (P09483 whole entry): as the sequence (P09483 whole entry) above
Sequence of Neuronal acetylcholine receptor; alpha4/beta4 (P12392 whole entry): as the sequence (P12392 whole entry) above

Row | SMILES | Ki [1] [µM] | Ki [2] [µM] | IC50 [3] [µM] | Ki [4] [µM] | Activity [5] | Ki [6] [µM] | IC50 [7] [µM] | Ki [7] [µM] | inhibition [8] | inhibition [9] | IC50 [10] [µM] | Ki [10] [µM] | Activity (Mus musculus)
1 | c1cc2c(cn1)C1CCCN1CC2 (racemic) | 500 | 0.071 | 0.12 | 100 | inactive | 7.2 |  |  |  |  |  |  | 
2 | c1cc2c(cn1)[C@@H]1CCCN1CC2 | > 300 | 3.4 |  | 100 |  | 100 |  |  |  |  |  |  | 
3 | c1cc2c(cn1)CCN1CCCC21 (racemic) |  | 13 |  | 100 |  | 100 |  |  |  |  |  |  | 
4 | c1cc2c(cn1)[C@H]1CCCN1CC2 | 300 |  |  | 50 |  | 3.7 | 87 | 0.34 | inactive | Active | 135 | 15 | inactive
